Reference: ChEMBL document CHEMBL1152541, “Staurosporine tethered peptide ligands that target cAMP-dependent protein kinase (PKA): optimization and selectivity profiling” (Bioorg Med Chem, 2009)
Each block holds one compound with its values, some of them ahead of it. *1 amine or outer side, *2 acyl side, *3 side chain or, on linkers, in order; H or OH if unused. Where a SMILES comes first, the peptide text is derived from it. Bridges are numbered along the chain shown (N, C = ends). [ ]: non-standard residue; d: D form. The star is where a group is joined. Staurosporine = CO[C@@H]1[C@H](N(C)*)C[C@H]2O[C@]1(C)n1c3ccccc3c3c4c(c5c6ccccc6n2c5c31)C(=O)NC4; Suc = O=C(CCC(=O)[*:2])[*:1]; Dap = NC[C@H](N)C(=O)O; βAla = NCCC(=O)O

Columns and labels:
[1] = target: T1, Tyrosine-protein kinase ZAP-70 (Homo sapiens) (UniProt P43403); experiment: Ratio of staurosporine to compound binding affinity to human ZAP70 in presence of DTT
T1 sequence (whole entry): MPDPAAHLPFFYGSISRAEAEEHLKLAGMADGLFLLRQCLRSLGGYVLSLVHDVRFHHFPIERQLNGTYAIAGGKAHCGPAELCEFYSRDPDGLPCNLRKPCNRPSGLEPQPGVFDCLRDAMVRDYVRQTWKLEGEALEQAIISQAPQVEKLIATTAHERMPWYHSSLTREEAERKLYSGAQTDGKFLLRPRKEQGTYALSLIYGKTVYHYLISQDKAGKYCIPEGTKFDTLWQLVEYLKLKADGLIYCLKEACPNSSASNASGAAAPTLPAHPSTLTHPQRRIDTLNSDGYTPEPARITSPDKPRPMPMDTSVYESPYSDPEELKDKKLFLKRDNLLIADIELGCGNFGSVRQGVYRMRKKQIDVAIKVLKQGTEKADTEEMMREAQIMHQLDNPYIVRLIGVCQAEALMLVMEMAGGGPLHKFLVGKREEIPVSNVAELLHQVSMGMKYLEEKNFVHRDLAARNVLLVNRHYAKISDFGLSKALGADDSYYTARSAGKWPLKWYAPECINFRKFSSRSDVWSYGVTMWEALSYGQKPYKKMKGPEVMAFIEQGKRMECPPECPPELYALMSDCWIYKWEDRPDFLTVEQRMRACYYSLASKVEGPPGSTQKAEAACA

[2] = target: Casein kinase I isoform delta (Homo sapiens) (UniProt P48730); experiment: Binding affinity to human CSNK1D at 500 nM by cell-based competition binding assay relative to control in presence of DTT
In short: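 Commercial (Ambit) competitive kinase-binding panel of 90 kinases measured the binding profile. Run under reducing conditions of 7.5 mM DTT. Binding is expressed relative to control.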

[3] = target: Cyclin-dependent kinase 2 (Homo sapiens) (UniProt P24941); experiment: Binding affinity to human CDK2 at 500 nM by cell-based competition binding assay relative to control in presence of DTT
In short: (§1)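 Kinase binding profiling ran on a commercial (Ambit) competitive binding screen against a panel of 90 kinases. The screen used reducing conditions with 7.5 mM DTT. To withstand the DTT, the bivalent ligand was tested as its amide isostere, with the disulfide replaced. A staurosporine derivative carrying a 3 β-alanine linker was run as the reference compound.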

[4] = target: Vascular endothelial growth factor receptor 2 (Homo sapiens) (UniProt P35968); experiment: Binding affinity to human VEGFR2 at 500 nM by cell-based competition binding assay relative to control in presence of DTT
[5] = target: Hepatocyte growth factor receptor (Homo sapiens) (UniProt P08581); experiment: Binding affinity to human MET at 500 nM by cell-based competition binding assay relative to control in presence of DTT
[6] = target: Mast/stem cell growth factor receptor Kit (Homo sapiens) (UniProt P10721); experiment: Binding affinity to human KIT at 500 nM by cell-based competition binding assay relative to control in presence of DTT
In short: (§2)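 Competition binding screen (Ambit) across a panel of 90 kinases, scoring test ligand displacement of each kinase's binding relative to control. The screen ran under reducing conditions with 7.5 mM DTT.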

[7] = target: Cyclin-dependent kinase 3 (Homo sapiens) (UniProt Q00526); experiment: Binding affinity to human CDK3 at 500 nM by cell-based competition binding assay relative to control in presence of DTT; in short: as §1
[8] = target: Insulin-like growth factor 1 receptor (Homo sapiens) (UniProt P08069); experiment: Binding affinity to human IGF1R at 500 nM by cell-based competition binding assay relative to control in presence of DTT; in short: as §2
[9] = system: Tyrosine-protein kinase ABL1 (Homo sapiens), P00519 [E255K]; experiment: Binding affinity to human ABL1 E255K mutant at 200 nM by cell-based competition binding assay relative to control in presence of DTT; in short: as §1
[10] = target: Insulin receptor (Homo sapiens) (UniProt P06213); experiment: Binding affinity to human INSR at 200 nM by cell-based competition binding assay relative to control in presence of DTT; in short: as §2
[11] = target: Platelet-derived growth factor receptor beta (Homo sapiens) (UniProt P09619); experiment: Binding affinity to human PDGFRbeta at 200 nM by cell-based competition binding assay relative to control in presence of DTT
[12] = target: Proto-oncogene tyrosine-protein kinase Src (Homo sapiens) (UniProt P12931); experiment: Binding affinity to human SRC at 200 nM by cell-based competition binding assay relative to control in presence of DTT
[13] = target: ALK tyrosine kinase receptor (Homo sapiens) (UniProt Q9UM73); experiment: Binding affinity to human ALK at 200 nM by cell-based competition binding assay relative to control in presence of DTT; in short: as §1
[14] = target: Aurora kinase B (Homo sapiens) (UniProt Q96GD4); experiment: Binding affinity to human aurora kinase B at 200 nM by cell-based competition binding assay relative to control in presence of DTT
[15] = target: Mast/stem cell growth factor receptor Kit (Homo sapiens) (UniProt P10721); experiment: Binding affinity to human KIT at 200 nM by cell-based competition binding assay relative to control in presence of DTT; in short: as §2
[16] = target: Proto-oncogene tyrosine-protein kinase Src (Homo sapiens) (UniProt P12931); experiment: Binding affinity to human SRC at 50 nM by cell-based competition binding assay relative to control in presence of DTT
[17] = target: Serine/threonine-protein kinase PLK3 (Homo sapiens) (UniProt Q9H4B4); experiment: Binding affinity to human PLK3 at 50 nM by cell-based competition binding assay relative to control in presence of DTT
[18] = target: Serine/threonine-protein kinase pim-1 (Homo sapiens) (UniProt P11309); experiment: Binding affinity to human PIM1 at 50 nM by cell-based competition binding assay relative to control in presence of DTT
[19] = target: Angiopoietin-1 receptor (Homo sapiens) (UniProt Q02763); experiment: Binding affinity to human TIE2 at 50 nM by cell-based competition binding assay relative to control in presence of DTT

Selectivity ratio [1]: 3
Activity [2]: 89%
Activity [3]: 69%
Activity [4]: 36%
Activity [5]: 46%
Activity [6]: 7.4%
Activity [7]: 87%
Activity [8]: 82%
SMILES: CO[C@@H]1[C@H](N(C)C(=O)CCC(=O)NCCC(=O)NCCC(=O)NCCC(N)=O)C[C@H]2O[C@]1(C)n1c3ccccc3c3c4c(c5c6ccccc6n2c5c31)C(=O)NC4

Activity [9]: 100%
Activity [10]: 100%
Activity [11]: 3.2%
Activity [12]: 100%
Activity [13]: 60%
Activity [14]: 5.8%
Activity [15]: 39%
SMILES: CO[C@@H]1[C@H](N(C)C(=O)CCC(=O)NCCC(=O)NCCC(=O)NCCC(=O)NCCC(=O)NCCC(=O)NCCC(=O)NCCC(=O)N[C@H]2CSSC[C@@H](C(=O)NCC(N)=O)NC(=O)CNC(=O)[C@H](Cc3ccccc3)NC(=O)[C@H](C(C)C)NC(=O)[C@H](CCCNC(=N)N)NC(=O)[C@H](Cc3ccccc3)NC(=O)[C@H](C(C)C)NC2=O)C[C@H]2O[C@]1(C)n1c3ccccc3c3c4c(c5c6ccccc6n2c5c31)C(=O)NC4 ({Staurosporine-Suc-βAla-βAla-βAla-βAla-βAla-βAla-βAla}-CVFRVFGCG-NH2; disulfide 1-8)

Activity [16]: 100%
Activity [17]: 98%
Activity [18]: 79%
Activity [19]: 100%
SMILES: CO[C@@H]1[C@H](N(C)C(=O)CCC(=O)NCCC(=O)NCCC(=O)NCCC(=O)NCCC(=O)NCCC(=O)NCCC(=O)NCCC(=O)N[C@H]2CNC(=O)C[C@@H](C(N)=O)NC(=O)CNC(=O)[C@H](Cc3ccccc3)NC(=O)[C@H](C(C)C)NC(=O)[C@H](CCCNC(=N)N)NC(=O)[C@H](Cc3ccccc3)NC(=O)[C@H](C(C)C)NC2=O)C[C@H]2O[C@]1(C)n1c3ccccc3c3c4c(c5c6ccccc6n2c5c31)C(=O)NC4 ({Staurosporine-Suc-βAla-βAla-βAla-βAla-βAla-βAla-βAla}-[Dap]VFRVFGD-NH2; lactam 1-8)
